The values below come from ChEMBL document CHEMBL2311492, “Small molecule amides as potent ROR-γ selective modulators” (Bioorg Med Chem Lett, 2013).

In brackets after ≈: the same amount, converted by molar mass. Activity calls are given as the source filed them. The calls are words filed in the database; no cut-off is given here.

The target in data set [1] is T1, Nuclear receptor ROR-gamma (Homo sapiens, UniProt P51449).
T1 sequence (P51449 whole entry): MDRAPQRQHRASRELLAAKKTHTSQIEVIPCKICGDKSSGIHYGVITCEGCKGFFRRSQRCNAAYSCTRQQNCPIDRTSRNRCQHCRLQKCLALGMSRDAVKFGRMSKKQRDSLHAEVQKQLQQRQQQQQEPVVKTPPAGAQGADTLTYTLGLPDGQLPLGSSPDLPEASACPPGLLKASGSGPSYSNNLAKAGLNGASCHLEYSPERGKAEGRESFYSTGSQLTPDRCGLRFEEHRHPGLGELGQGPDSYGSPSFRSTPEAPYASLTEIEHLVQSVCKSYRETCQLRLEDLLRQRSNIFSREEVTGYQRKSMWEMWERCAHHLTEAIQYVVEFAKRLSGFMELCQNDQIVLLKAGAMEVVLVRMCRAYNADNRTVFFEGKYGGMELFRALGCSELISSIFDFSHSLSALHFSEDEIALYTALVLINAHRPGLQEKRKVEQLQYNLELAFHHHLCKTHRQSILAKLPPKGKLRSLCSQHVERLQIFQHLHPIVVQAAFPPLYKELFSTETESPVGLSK
As to the kind of experiment: Displacement of [3H]-T0903017 from GST-tagged ROR-gamma (unknown origin) after 20 hrs.

Data set [2] in a line: Solubility of the compound in sodium citrate buffer at 100 uM at pH 5 after 20 hrs. The data set is classed as physicochemical. The conditions noted are these: pH 5, 20 h. The essentials: (§1)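 100 µM compound solutions shaken at room temperature for 20 hr in PBS pH 7.4 or sodium citrate buffer pH 5.0; dissolved concentration reported in µM.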
Data set [3] can be described thus: Solubility of the compound in phosphate buffered saline at 100 uM at pH 7.4 after 20 hrs. The data set is classed as physicochemical. The following applies: buffer, pH 7.4, 20 h. In a few lines: as §1
Another data set deals with Cytochrome P450 2C9 (Homo sapiens, UniProt P11712). As to the kind of experiment: Inhibition of CYP2C9 (unknown origin) at 10 uM. The data set is classed as ADME.
Cytochrome P450 2C9, sequence (P11712 whole entry): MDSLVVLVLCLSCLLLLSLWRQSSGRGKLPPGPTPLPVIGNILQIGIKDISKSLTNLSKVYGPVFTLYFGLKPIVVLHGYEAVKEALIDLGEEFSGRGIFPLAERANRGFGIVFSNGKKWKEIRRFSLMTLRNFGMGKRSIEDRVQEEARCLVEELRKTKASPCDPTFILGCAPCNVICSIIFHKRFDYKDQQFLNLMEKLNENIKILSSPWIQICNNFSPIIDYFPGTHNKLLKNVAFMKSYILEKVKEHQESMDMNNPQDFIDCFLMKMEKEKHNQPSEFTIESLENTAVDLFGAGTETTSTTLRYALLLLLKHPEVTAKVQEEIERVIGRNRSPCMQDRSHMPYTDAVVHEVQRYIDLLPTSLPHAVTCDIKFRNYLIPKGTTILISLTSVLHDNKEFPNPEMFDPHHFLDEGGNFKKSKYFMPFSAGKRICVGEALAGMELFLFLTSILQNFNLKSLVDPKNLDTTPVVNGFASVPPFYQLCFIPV
A further data set concerns the target Cytochrome P450 2D6 (Homo sapiens, UniProt P10635). As to the kind of experiment: Inhibition of CYP2D6 (unknown origin) at 10 uM. The data set is classed as ADME.
For another data set, the target named is T2, Cytochrome P450 1A2 (Homo sapiens, UniProt P05177).
T2 sequence (P05177 whole entry): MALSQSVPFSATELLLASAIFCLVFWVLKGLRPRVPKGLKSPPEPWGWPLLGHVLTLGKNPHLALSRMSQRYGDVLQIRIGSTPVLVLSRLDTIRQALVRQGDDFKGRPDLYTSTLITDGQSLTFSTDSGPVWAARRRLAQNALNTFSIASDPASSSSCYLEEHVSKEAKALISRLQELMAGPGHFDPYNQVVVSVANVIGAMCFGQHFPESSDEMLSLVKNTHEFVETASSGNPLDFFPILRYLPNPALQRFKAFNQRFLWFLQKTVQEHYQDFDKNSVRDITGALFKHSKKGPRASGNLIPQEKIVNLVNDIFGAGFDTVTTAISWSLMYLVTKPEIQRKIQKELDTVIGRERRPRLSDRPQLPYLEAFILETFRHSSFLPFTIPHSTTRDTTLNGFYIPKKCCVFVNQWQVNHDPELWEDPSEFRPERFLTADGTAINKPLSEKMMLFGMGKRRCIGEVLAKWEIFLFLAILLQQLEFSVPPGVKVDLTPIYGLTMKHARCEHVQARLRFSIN
Put plainly: Inhibition of CYP1A2 (unknown origin) at 10 uM. The data set is classed as ADME.

For another data set, the target named is Cytochrome P450 3A4 (Homo sapiens, UniProt P08684). Put plainly: Inhibition of CYP3A4 (unknown origin) at 10 uM. In kind it is ADME.
Cytochrome P450 3A4, sequence (P08684 whole entry): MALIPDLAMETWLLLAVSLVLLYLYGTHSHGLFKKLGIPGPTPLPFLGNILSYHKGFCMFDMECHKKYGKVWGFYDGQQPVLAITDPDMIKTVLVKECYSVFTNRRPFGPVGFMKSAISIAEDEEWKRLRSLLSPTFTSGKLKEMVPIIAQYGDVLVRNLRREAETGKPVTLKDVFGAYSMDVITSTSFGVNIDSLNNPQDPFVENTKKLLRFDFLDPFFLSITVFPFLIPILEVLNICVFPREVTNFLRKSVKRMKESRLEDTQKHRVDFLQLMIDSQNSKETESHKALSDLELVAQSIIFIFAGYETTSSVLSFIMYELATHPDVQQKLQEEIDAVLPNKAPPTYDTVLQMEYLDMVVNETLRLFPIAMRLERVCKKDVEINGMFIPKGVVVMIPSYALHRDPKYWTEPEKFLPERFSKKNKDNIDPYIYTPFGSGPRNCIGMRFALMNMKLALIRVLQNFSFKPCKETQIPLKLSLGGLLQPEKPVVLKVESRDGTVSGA
A further data set relates to Brain. As to the kind of experiment: Brain penetration in C57Bl6 mouse brain at 10 mg/kg, ip after 6 hrs. The data set is classed as ADME, organism-based. On the set-up: dose 10 mg/kg, route intraperitoneal. The conditions noted are these: in vivo.
The nature of data set [4]: Drug level in C57Bl6 mouse brain at 10 mg/kg, ip after 6 hrs. In kind it is ADME, organism-based. The arrangement: dose 10 mg/kg, route intraperitoneal. The conditions noted are these: read-out: Drug uptake.
A short description of data set [5]: Plasma concentration in C57Bl6 mouse at 10 mg/kg, ip after 6 hrs. The data set is classed as ADME, organism-based. The arrangement: dose 10 mg/kg, route intraperitoneal.
In data set [6] the target is T3, Oxysterols receptor LXR-alpha (Homo sapiens) (UniProt Q13133).
T3 sequence (whole entry): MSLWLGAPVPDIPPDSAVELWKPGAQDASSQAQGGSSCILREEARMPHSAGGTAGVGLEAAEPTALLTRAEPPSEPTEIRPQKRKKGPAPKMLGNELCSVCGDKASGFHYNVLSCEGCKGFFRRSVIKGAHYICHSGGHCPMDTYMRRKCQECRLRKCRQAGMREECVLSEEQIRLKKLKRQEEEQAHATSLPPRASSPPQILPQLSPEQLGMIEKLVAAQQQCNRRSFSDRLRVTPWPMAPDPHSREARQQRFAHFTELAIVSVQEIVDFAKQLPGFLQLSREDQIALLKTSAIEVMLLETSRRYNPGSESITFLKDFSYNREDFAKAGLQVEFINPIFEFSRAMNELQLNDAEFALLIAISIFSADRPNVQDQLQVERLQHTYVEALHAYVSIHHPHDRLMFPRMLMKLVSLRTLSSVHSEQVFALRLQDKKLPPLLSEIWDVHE
As to the kind of experiment: Modulation of LXR-alpha (unknown origin).

The target in data set [7] is T4, Bile acid receptor (Homo sapiens) (UniProt Q96RI1).
T4 sequence (whole entry): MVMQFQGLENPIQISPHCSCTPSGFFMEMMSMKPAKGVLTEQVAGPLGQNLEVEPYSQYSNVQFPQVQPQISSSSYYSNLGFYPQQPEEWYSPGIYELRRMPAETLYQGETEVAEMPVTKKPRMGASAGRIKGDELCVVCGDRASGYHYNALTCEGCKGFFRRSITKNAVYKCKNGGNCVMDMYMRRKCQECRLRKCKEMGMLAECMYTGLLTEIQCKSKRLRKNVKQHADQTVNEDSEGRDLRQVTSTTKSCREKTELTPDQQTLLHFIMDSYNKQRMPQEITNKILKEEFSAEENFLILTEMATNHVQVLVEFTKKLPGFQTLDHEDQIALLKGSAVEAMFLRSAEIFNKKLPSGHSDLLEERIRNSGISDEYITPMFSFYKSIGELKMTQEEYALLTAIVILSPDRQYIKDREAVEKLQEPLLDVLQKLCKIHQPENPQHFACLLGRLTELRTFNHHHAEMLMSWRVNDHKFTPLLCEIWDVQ
As to the kind of experiment: Modulation of FXR (unknown origin).

Cytochrome P450 2D6, sequence (P10635 whole entry): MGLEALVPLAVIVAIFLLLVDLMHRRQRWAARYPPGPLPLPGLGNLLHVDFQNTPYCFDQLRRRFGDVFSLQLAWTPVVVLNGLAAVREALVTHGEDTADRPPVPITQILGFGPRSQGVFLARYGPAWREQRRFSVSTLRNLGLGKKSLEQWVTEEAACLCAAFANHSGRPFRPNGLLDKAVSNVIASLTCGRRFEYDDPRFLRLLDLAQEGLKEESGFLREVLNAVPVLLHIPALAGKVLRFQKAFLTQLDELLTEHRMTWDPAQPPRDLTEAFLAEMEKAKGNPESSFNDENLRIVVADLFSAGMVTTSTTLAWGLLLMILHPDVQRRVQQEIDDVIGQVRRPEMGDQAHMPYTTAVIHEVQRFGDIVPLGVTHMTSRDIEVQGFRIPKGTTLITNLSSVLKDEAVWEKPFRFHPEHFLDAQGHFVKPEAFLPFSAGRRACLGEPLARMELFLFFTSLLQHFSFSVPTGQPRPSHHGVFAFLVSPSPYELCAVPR

With `COc1ccc(C(CC(=O)N2CCCCC2)c2c(O)cc(OC)cc2OC)cc1` (stereo not drawn), the IC50 entry in data set [1] is given as “Not Active”.

For `COc1ccc(C(CC(=O)N2CCCC2)c2c(O)cc(OC)cc2OC)cc1` (stereo not drawn), in data set [1], the IC50 result was “Not Active”.

Regarding `COc1ccc(C(CC(=O)N2CC(C)CC(C)C2)c2c(O)cc(OC)cc2OC)cc1` (stereo not drawn), the solubility in data set [2] turned out to be 19.5 µM (≈ 8.34 µg/mL); in data set [3] it was 18 µM (≈ 7.7 µg/mL). In addition, the “inhibition (INH)” value against Cytochrome P450 2C9 is 65%; against Cytochrome P450 2D6, -7%; at Cytochrome P450 1A2 it was 4%; against Cytochrome P450 3A4 it was 75%.

For `COc1ccc(C(CC(=O)NCc2ccccc2)c2c(O)cc(OC)cc2OC)cc1` (stereo not drawn), the IC50 entry in data set [1] is “Not Active”.

For the compound `COc1ccc(C(CC(=O)N2CCOCC2)c2c(O)cc(OC)cc2OC)cc1` (stereo not drawn), in data set [1], the IC50 entry is recorded as “Not Active”.

Consider `COc1ccc(C(CC(=O)NC2CCCC2)c2c(O)cc(OC)cc2OC)cc1` (stereo not drawn), for which the IC50 result in [1] was “Not Active”.

On to `COc1cc(O)c(C(CC(=O)N2CC(C)CC(C)C2)c2ccc3c(c2)OCO3)c(OC)c1` (stereo not drawn), for which the Drug uptake in the data set with Brain was found to be 260%. Also, the concentration at 6 h in data set [4] was found to be 780 nM; in data set [5] it was 300 nM. Besides, the values for the solubility in [2] and in data set [3] were 15.2 µM (≈ 6.71 µg/mL) and 15.6 µM (≈ 6.89 µg/mL), respectively. Moreover, the “inhibition (INH)” value is on record as 92% against Cytochrome P450 2C9, 15% against Cytochrome P450 2D6, 3% at Cytochrome P450 1A2 and 97% against Cytochrome P450 3A4. For the same compound, the result in [6] and in [7] was inactive.

With `COc1cc(O)c(C(CC(=O)N2CC(C)CC(C)C2)c2ccccc2OC)c(OC)c1` (stereo not drawn), the solubility in data set [2] is 6 µM (≈ 2.57 µg/mL); in data set [3] it was 12.7 µM (≈ 5.43 µg/mL). The “inhibition (INH)” value at Cytochrome P450 2C9 was 53%; on Cytochrome P450 2D6, -11%; against Cytochrome P450 1A2, -22%; on Cytochrome P450 3A4, 70%.

Usually solubility stands for the concentration that dissolves in the medium under given conditions.
